High-throughput results (PubChem BioAssay)
Rows were chosen to be rich in hits. Some 2.9% of all compounds tested hit in one or more screens of this group.
A3G deaminase: APOBEC3G (human) deaminase inhibition | Q9HC16 | recombinant A3G, ssDNA deamination FAM/TAMRA fluorescence | inhibition, % at 20 µM | 330,000 tested, 0.28% active | AID 493012;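 active means inhibition of at least 40% at 20 µM, with no more than 30% in the related APOBEC3A deaminase screen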;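 further: plate controls were DMSO wells with A3G for no effect and wells lacking A3G enzyme for full effect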
PRMT1 FP inh: PRMT1 (human) inhibition, primary screen; AID 652257; inhibition, % at 2.79 µM; Q99873; recombinant PRMT1, activity-based probe fluorescence polarization; 370,000 tested, 1.3% active;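 active means inhibition above about 21% made by adding two undisclosed values, limit read from the data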
ABHD5-PLIN5 inh: blocks binding of human ABHD5 to perilipin-5; Q00G26+Q8WTS1; inhibition, % at 4 µM; 360,000 tested, 0.78% active; AID 602281; Split G. princeps luciferase complementation, luminescence, 4 h;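 active means inhibition above the mean inhibition across every tested compound plus 3 SD, cut at about 22% in these data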;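 further: 0% = DMSO only wells and the 100% control is not disclosed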
HCV core dimer: HCV core protein dimerization inhibition; 300,000 tested, 0.33% active; TR-FRET GST/Flag-core106 dimerization, 1536-well; inhibition, % at 5 µM; AID 1899;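 active means inhibition above the mean of all tested compounds plus 3 SD, set per screening campaign, cut at about 45% in these data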
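Material: GST/Flag-tagged HCV core106 proteins. Incubation: 4 h, 22.5 °C incubation. Read-out basis: inhibition (%) from 671 over 617 nm ratio. Measured by: TR-FRET, excitation 340 nm, emission 617 and 671 nm.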
HCV NS3 hel inh: inhibitors of Hepatitis C virus NS3 helicase. NS3 helicase DNA unwinding, Cy5 molecular beacon fluorescence. inhibition, % at 10.9 µM. 290,000 tested, 0.56% active. AID 1800;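 active means inhibition above the mean of all tested compounds plus 3 SD, set per campaign, cut at about 35% in these data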;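 further: 0% = DMSO wells and 100% = thioflavine S control wells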
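System: NS3 helicase fragment of HCV / Schedule: 1 h at 25 °C / Control set: DMSO alone as 0% and 110 µM thioflavine S as 100% / Reagent: Cy5/quencher beacon DNA duplex and ATP to start / Technique: Cy5 fluorescence / Replication: singlicate / Evaluation: % inhibition of end-to-start signal ratio versus controls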
APOBEC3A inh: human APOBEC3A DNA deaminase inhibition; P31941; recombinant A3A, FAM/TAMRA ssDNA deamination fluorescence; inhibition, % at 20 µM; 330,000 tested, 0.41% active; AID 493011;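 active means at least 40% inhibition at 20 µM here, with at most 30% in a related deaminase screen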;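 further: plate controls were A3A with DMSO for no effect and wells lacking A3A enzyme for full effect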
NS3 hel confirm: HCV NS3 helicase inhibition, confirmation assay; inhibition, % at 10.9 µM; shares compounds with HCV NS3 hel inh; NS3 helicase DNA unwinding, Cy5 molecular beacon fluorescence; 1,600 tested, 31% active;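 active means inhibition above the mean of all tested compounds plus 3 SD, cutoff set per campaign, cut at about 36% in these data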
DNA FID counter: counter-screen for HCV NS3 helicase inhibitors: DNA intercalator displacement. shares compounds with HCV NS3 hel inh. DNA fluorescent intercalator displacement, fluorescence. inhibition, % at 7.9 µM. 1,600 tested, 4% active. AID 1945; in the data active means inhibition above about 37%;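 further: 0% = vehicle and 100% = reference compound; higher means more displacement of ethidium bromide from the DNA hairpin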
* = called active by the depositor; x = not tested or not shown.

SMILES	A3G deaminase	PRMT1 FP inh	ABHD5-PLIN5 inh	HCV core dimer	HCV NS3 hel inh	APOBEC3A inh	NS3 hel confirm	DNA FID counter
C=CCOc1cccc(/C=C2\C(=O)N(Cc3ccc(C)cc3)C(C)=C2C(=O)OC)c1	-5	-3	12	16	13	7	x	x
Clc1ccccc1Cn1c(/C=C/c2ccco2)nc2ccccc21	x	2	10	-3	52*	x	11	-23
O=C1NC(=Nc2ccccc2)S/C1=C\c1ccccc1	-9	3	0	-5	40*	1	5	14
CC(/C=C1\SC(=S)N(CCCC(=O)Nc2ccc(C(=O)O)c(O)c2)C1=O)=C\c1ccccc1	x	x	x	20	73*	x	73*	69*
O=C(CN1CCC(NC(=O)NC2CCCC2)CC1)Nc1ccc2c(c1)OCCO2	x	0	x	x	x	x	x	x
N#C/C(=C(\O)c1cc(Cl)sc1Cl)c1nc2ccccc2[nH]1	-8	-2	6	-12	43*	-7	-6	-3
CCCCCCCC(=O)N/N=C/c1ccc([N+](=O)[O-])o1	-1	2	3	3	39*	1	-21	4
Cc1nc2ccccn2c1C(=O)N/N=C/c1ccc2c(c1)OCO2	-8	-2	3	-5	40*	-7	-11	3
COc1cc(OC)c(-c2c3cc(O)c(=O)cc-3oc3cc(O)c(O)cc23)cc1OC	-11	24*	-9	-18	51*	1	86*	-167
COc1ccc(C=C2C(=O)c3ccccc3C2=O)cc1O	4	14	5	-3	4	3	x	x
Nn1c(Cc2cccc3ccccc23)nnc1SCc1c(Cl)cccc1Cl	-5	2	-7	6	61*	4	-9	-27
CCCOC(=O)C1[C@H]2C(=O)N(Cc3ccco3)C[C@]23C=C[C@H]1O3 (stereo partly drawn)	3	1	-4	11	40*	4	-6	-8
N=c1c(S(=O)(=O)c2ccc(Cl)cc2)cc2c(=O)n3ccccc3nc2n1Cc1ccco1	22	16	28*	35	45*	25	70*	48*
O=C(CSc1nnnn1-c1ccccc1)N1CCCc2ccccc21	-5	-1	-3	9	1	-8	x	x
Oc1ccc(/C=N/N(Cc2ccccc2)c2ccccc2)c(O)c1O	x	8	-10	x	71*	x	-13	22
CC(/C=C1\SC(=S)N(NC(=O)c2ccncc2)C1=O)=C\c1ccccc1	-7	-1	3	2	78*	-3	34	2
O=C(NNC(=S)NC1CCCCC1)c1sc2ccccc2c1Cl	-3	-1	-15	11	48*	-1	46*	-18
COc1ccc(NC(=O)C(c2ccc(C(F)(F)F)cc2)n2c(=O)c(-c3ccco3)nc3ccccc32)cc1 (stereo not drawn)	x	5	12	x	x	x	x	x
COc1cc(/C=N/NC(=O)c2nonc2N)cc(OC)c1OC	-5	-2	4	13	39*	1	-2	7
O=[N+]([O-])c1cccc(C2Nc3ccccc3CO2)c1 (stereo not drawn)	x	1	-5	x	x	x	x	x
O=C(O)Cc1ccc(N=Nc2c(O)c(C(=O)O)cc3ccccc23)cc1	12	19	0	-8	42*	14	64*	-7
Nc1[nH]c(C(=O)c2ccccc2)c(-c2ccccc2Br)c1C(=O)c1cccs1	x	-4	x	x	x	x	x	x
CCN(CC)c1ncnc2c1ncn2[C@H]1CN(Cc2ccc(-c3ccccc3)cc2)C[C@@H](CO)O1	x	1	-11	x	x	x	x	x
C[C@@H]1CN([C@@H](C)CO)C(=O)c2cc(Br)cnc2O[C@H]1CN(C)Cc1cccc(C(=O)O)c1	x	0	2	x	x	x	x	x
